In ChEMBL document CHEMBL1127046, “Antitumor agents. 3. Synthesis and biological activity of 4 beta-alkyl derivatives containing hydroxy, amino, and amido groups of 4'-O-demethyl-4-desoxypodophyllotoxin as antitumor agents” (J Med Chem, 1993):

Legend:
ACHN = experiment: Inhibition of growth of renal cancer ACHN cell line; type: functional; details: Homo sapiens, read-out: ED50 (the source's name)
Outline: (§1)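 Human tumour cell lines plated and grown 24 h in a CO2 incubator, then exposed to compound for 96 or 4 h. Cells counted by hemocytometer. IC50 is the concentration giving 50% reduction in cell number versus untreated control.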

A549 = experiment: Inhibition of growth of lung non-small cell carcinoma A-549 cell line; type: functional; details: Homo sapiens, read-out: ED50 (the source's name)
Outline: (§2)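 Cells were seeded and cultured for 24 h, then exposed to drug for 96 or 4 h. Cells were counted by hemocytometer. IC50 is the concentration giving a 50% reduction in cell number relative to control.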

[1] = Inhibition of growth of colon carcinoma COLO 2-1 cell line; type: functional; details: Homo sapiens, read-out: ED50 (the source's name); outline: as §2
COLO 320DM [2] = experiment: Inhibition of growth of colon cancer COLO 320DM cell line; type: functional; details: Homo sapiens, read-out: ED50 (the source's name); outline: as §2
Homo sapiens = species on record: Homo sapiens; experiment: Inhibition of growth of hepatoma HLE cell line; type: functional; details: read-out: ED50 (the source's name); outline: as §2
[3] = Inhibition of growth of renal cancer G-402 cell line; type: functional; details: Homo sapiens, read-out: ED50 (the source's name); outline: as §1
[4] = Inhibition of growth of hepatoma HLF cell line; type: functional; details: Homo sapiens, read-out: ED50 (the source's name); outline: as §2
L1210 [5] = experiment: The number of mice survived for 30 days at the dose of 2.5 (mg/kg/day); type: functional, Mus musculus
L1210 [6] = experiment: Antitumor activity in vivo expressed as the percentage increase in life span at the dose of 2.5 (mg/kg/day); type: functional, Mus musculus
[7] = system: Lewis lung carcinoma cell line; experiment: Increased life span at the dose of 0.77 (mg/kg/day); type: functional, Mus musculus
[8] = system: Lewis lung carcinoma cell line; experiment: Increased life span at the dose of 1.3 (mg/kg/day); type: functional, Mus musculus
[9] = system: Lewis lung carcinoma cell line; experiment: Increased life span at the dose of 2.3 (mg/kg/day); type: functional, Mus musculus
[10] = system: Lewis lung carcinoma cell line; experiment: Increased life span at the dose of 4 (mg/kg/day) (number of survivors); type: functional, Mus musculus
[11] = system: Lewis lung carcinoma cell line; experiment: Increased life span at the dose of 7 (mg/kg/day); type: functional, Mus musculus
[12] = system: Lewis lung carcinoma cell line; experiment: Mean body weight change after inoculation of 3.2 x 10 e 5 cells iv and administration of compounds iv from days 1-5 at the dose of 0.77 (mg/kg/day); type: functional, Mus musculus
Outline: (§3)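 Male BDF1 mice (5 weeks) given 3.2 x 10^5 Lewis lung carcinoma cells iv on day 0, then dosed iv on days 1–5. Seven mice per group, 14 controls. Mean body weight change (g) taken from day 0 to day 6.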

[13] = system: Lewis lung carcinoma cell line; experiment: Mean body weight change after inoculation of 3.2 x 10 e 5 cells iv and administration of compounds iv from days 1-5 at the dose of 2.3 (mg/kg/day); type: functional, Mus musculus; outline: as §3
[14] = system: Lewis lung carcinoma cell line; experiment: Percentage inhibition of tumor growth at the Lewis lung dose of 1.3 (mg/kg/ day); type: functional, Mus musculus
Outline: (§4)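 Lewis lung carcinoma fragments (2 mm3) implanted sc into male BDF1 mice (5 weeks) on day 0. Compound given iv on days 4–8, in saline or saline with 3.5% DMSO and 6.5% Tween 80. Seven mice per group, 10 controls. Percent inhibition from mean tumour weight versus control on day 17; p<0.05, 0.01 or 0.001 versus control.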

[15] = system: Lewis lung carcinoma cell line; experiment: Percentage inhibition of tumor growth at the Lewis lung dose of 2.3 (mg/kg/ day); type: functional, Mus musculus; outline: as §4
[16] = system: Lewis lung carcinoma cell line; experiment: Percentage inhibition of tumor growth at the Lewis lung dose of 4 (mg/kg/ day); type: functional, Mus musculus; outline: as §4
[17] = system: Lewis lung carcinoma cell line; experiment: Mean body weight change after inoculation of 3.2 x 10 e 5 cells iv and administration of compounds iv from days 1-5 at the dose of 4 (mg/kg/day); type: functional, Mus musculus; outline: as §3
[18] = system: Lewis lung carcinoma cell line; experiment: Mean body weight change after inoculation of 3.2 x 10 e 5 cells iv and administration of compounds iv from days 1-5 at the dose of 7 (mg/kg/day); type: functional, Mus musculus; outline: as §3
P388 [19] = experiment: Cytotoxicity against P388 leukemia; type: functional, cell-based; details: Mus musculus
P388 [20] = experiment: Antitumor activity in vivo expressed as the percentage increase in life span at the P388 dose of 0.8 (mg/kg/day); type: functional, Mus musculus
Outline: (§5)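 P388 leukaemia, 1 × 10^6 cells given sc to male CDF1 mice (5 weeks old) on day 0. Drug was dosed iv on days 1–5 in saline with 3.5% DMSO and 6.5% Tween 80. Groups had 7 mice; controls had 10. ILS was calculated from mean survival time of treated versus control mice, excluding 30-day survivors.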

P388 [21] = experiment: Antitumor activity in vivo expressed as the percentage increase in life span at the P388 dose of 1.3 (mg/kg/day); type: functional, Mus musculus; outline: as §5
P388 [22] = experiment: Antitumor activity in vivo expressed as the percentage increase in life span at the P388 dose of 2.3 (mg/kg/day); type: functional, Mus musculus; outline: as §5
[23] = Inhibition of growth of lung non-small cell carcinoma PC-7 cell line; type: functional; details: Homo sapiens, read-out: ED50 (the source's name); outline: as §2
[24] = Inhibition of growth of lung small cell carcinoma RERF-LC-MA cell line; type: functional; details: Homo sapiens; read-out: ED50 (the source's name); outline: as §2
SBC-3 = experiment: Inhibition of growth of lung small cell carcinoma SBC-3 cell line; type: functional; details: Homo sapiens, read-out: ED50 (the source's name); outline: as §1
[25] = Inhibition of DNA topoisomerase II from rat liver measured as 50% reduction in the amount of minicircle DNA relative to the control
Tubulin = Tubulin (Bos taurus, UniProt Q6B856+Q862L2+Q862F3); experiment: Drug concentration needed to produce a 50% reduction of bovine brain tubulin polymerization relative to the control
COLO 320DM [26] = experiment: Inhibition of growth of colon carcinoma COLO 320DM cell line; type: functional; details: Homo sapiens, read-out: ED50 (the source's name); outline: as §2
L1210 [27] = experiment: The number of mice survived for 30 days at the dose of 1.3 (mg/kg/day); type: functional, Mus musculus
L1210 [28] = experiment: Antitumor activity in vivo expressed as the percentage increase in life span at the dose of 1.3 (mg/kg/day); type: functional, Mus musculus
[29] = system: Lewis lung carcinoma cell line; experiment: Increased life span at the lewis lung dose of 0.25 (mg/kg/day); type: functional, Mus musculus
[30] = system: Lewis lung carcinoma cell line; experiment: Increased life span at the lewis lung dose of 0.44 (mg/kg/day); type: functional, Mus musculus
[31] = system: Lewis lung carcinoma cell line; experiment: Increased life span at the lewis lung dose of 0.77 (mg/kg/day); type: functional, Mus musculus
[32] = system: Lewis lung carcinoma cell line; experiment: Increased life span at the lewis lung dose of 1.3 (mg/kg/day); type: functional, Mus musculus
[33] = system: Lewis lung carcinoma cell line; experiment: Mean body weight change after inoculation of 3.2 x 10 e 5 cells iv and administration of compounds iv from days 1-5 at the dose of 0.25 (mg/kg/day); type: functional, Mus musculus; outline: as §3
[34] = system: Lewis lung carcinoma cell line; experiment: Mean body weight change after inoculation of 3.2 x 10 e 5 cells iv and administration of compounds iv from days 1-5 at the dose of 0.44 (mg/kg/day); type: functional, Mus musculus; outline: as §3
[35] = system: Lewis lung carcinoma cell line; experiment: Mean body weight change after inoculation of 3.2 x 10 e 5 cells iv and administration of compounds iv from days 1-5 at the dose of 1.3 (mg/kg/day); type: functional, Mus musculus; outline: as §3
P388 [36] = experiment: Antitumor activity in vivo expressed as the percentage increase in life span at the P388 dose of 0.4 (mg/kg/day); type: functional, Mus musculus; outline: as §5
P388 [37] = experiment: Antitumor activity in vivo expressed as the percentage increase in life span at the P388 dose of 0.3 (mg/kg/day); type: functional, Mus musculus; outline: as §5
[38] = system: Lewis lung carcinoma cell line; experiment: Percentage inhibition of tumor growth at the lewis lung dose of 0.3 (mg/kg/ day); type: functional, Mus musculus; outline: as §4
[39] = system: Lewis lung carcinoma cell line; experiment: Percentage inhibition of tumor growth at the lewis lung dose of 1.3 (mg/kg/ day); (p<0001); type: functional, Mus musculus; outline: as §4
[40] = system: Lewis lung carcinoma cell line; experiment: Percentage inhibition of tumor growth at the lewis lung dose of 2.3 (mg/kg/ day); (p<0001); type: functional, Mus musculus; outline: as §4
[41] = system: Lewis lung carcinoma cell line; experiment: Antitumor activity in vivo expressed as the percentage increase in life span at the lewis lung dose of 0.77 (mg/kg/day); type: functional, Mus musculus
[42] = system: Lewis lung carcinoma cell line; experiment: Antitumor activity in vivo expressed as the percentage increase in life span at the lewis lung dose of 1.3 (mg/kg/day); type: functional, Mus musculus
[43] = system: Lewis lung carcinoma cell line; experiment: Antitumor activity in vivo expressed as the percentage increase in life span at the lewis lung dose of 2.3 (mg/kg/day); type: functional, Mus musculus
[44] = system: Lewis lung carcinoma cell line; experiment: Antitumor activity in vivo expressed as the percentage increase in life span at the lewis lung dose of 4 (mg/kg/day); type: functional, Mus musculus
[45] = system: Lewis lung carcinoma cell line; experiment: Percentage inhibition of tumor growth at the dose of 2.3 (mg/kg/ day); type: functional, Mus musculus; outline: as §4
[46] = system: Lewis lung carcinoma cell line; experiment: Percentage inhibition of tumor growth at the dose of 4 (mg/kg/ day); type: functional, Mus musculus; outline: as §4
P388 [47] = experiment: Increased life span at the P388 dose of 0.8 (mg/kg/day); type: functional, Mus musculus; outline: as §5
P388 [48] = experiment: Increased life span at the P388 dose of 1.3 (mg/kg/day); type: functional, Mus musculus; outline: as §5
P388 [49] = experiment: Increased life span at the P388 dose of 2.3 (mg/kg/day); type: functional, Mus musculus; outline: as §5

| Structure (SMILES) | EC50 (ACHN) [µg/mL] | EC50 (A549) [µg/mL] | EC50 [1] [µg/mL] | EC50 (Homo sapiens) [µg/mL] | EC50 [3] [µg/mL] | EC50 [4] [µg/mL] | Survivors (L1210 [5]) | ILS max (L1210 [6]) [%] | bwc [12] [g] | bwc [13] [g] | bwc [17] [g] | IC50 (P388 [19]) [µM] | ILS max (P388 [20]) [%] | EC50 [23] [µg/mL] | EC50 [24] [µg/mL] | EC50 (SBC-3) [µg/mL] | IC50 [25] [µM] | IC50 (Tubulin) [µM] | EC50 (COLO 320DM [26]) [µg/mL] | bwc [35] [g] | further results |
| --- | --- | --- | --- | --- | --- | --- | --- | --- | --- | --- | --- | --- | --- | --- | --- | --- | --- | --- | --- | --- | --- |
| COc1cc([C@@H]2c3cc4c(cc3[C@@H](CCN3CCC(N5CCCCC5)CC3)C3COC(=O)[C@@H]32)OCO4)cc(OC)c1O.Cl.Cl (some centres not stated) | 1.1 | 1 | 13 | 0.31 | 0.18 | 2.7 | 6 | 102 | 0.3 | -0.5 | -1.6 | 0.0033 | 143 | 4 | 35 | 0.16 | 29.8 | > 167 | – | – | EC50 (COLO 320DM [2]): 2.1 µg/mL; ILS max [7]: 43%; ILS max [8]: 63%; ILS max [9]: 133%; ILS max [10]: -13%; ILS max [11]: -44%; Inhibition [14]: 40%; Inhibition [15]: 50%; Inhibition [16]: 91%; bwc [18]: -4.1 g; ILS max (P388 [21]): 202%; ILS max (P388 [22]): 231% |
| COc1cc([C@@H]2c3cc4c(cc3[C@@H](CCN3CCN(C)CC3)C3COC(=O)[C@@H]32)OCO4)cc(OC)c1O.Cl.Cl (some centres not stated) | 2 | 0.76 | 9.3 | 0.13 | 0.25 | 1.6 | – | – | -0.9 | – | – | 0.003 | 182 | 2.9 | 5.8 | 0.28 | 33.6 | > 132 | 0.99 | -3.3 | Survivors (L1210 [27]): 1; ILS max (L1210 [28]): 140%; ILS max [29]: 24%; ILS max [30]: 67%; ILS max [31]: 91%; ILS max [32]: 127%; bwc [33]: 0.9 g; bwc [34]: 0.3 g; ILS max (P388 [36]): 112%; ILS max (P388 [37]): 67%; Inhibition [38]: 37%; Inhibition [39]: 81%; Inhibition [40]: 96% |
| COc1cc([C@@H]2c3cc4c(cc3[C@@H](CCN(C)CCN(C)C)C3COC(=O)[C@@H]32)OCO4)cc(OC)c1O.Cl.Cl (some centres not stated) | 2 | 0.82 | 13 | 0.23 | 0.33 | 2.8 | 6 | 103 | 0.44 | -0.7 | -2.9 | 0.001 | – | 3.5 | 14 | 0.41 | 32.5 | > 99 | 2 | 0.2 | ILS max [41]: 38%; ILS max [42]: 72%; ILS max [43]: 90%; ILS max [44]: 209%; Inhibition [45]: 51%; Inhibition [46]: 95%; ILS max (P388 [47]): 116%; ILS max (P388 [48]): 196%; ILS max (P388 [49]): 236% |
